{
  "source": "ChEMBL document CHEMBL1157804",
  "about": "“beta-Resorcylic acid lactones from a Paecilomyces fungus” (J Nat Prod, 2010)",
  "key": {"Plasmodium falciparum [1]": {"tested_on": "Plasmodium falciparum", "experiment": "Antiplasmodial activity against chloroquine-susceptible Plasmodium falciparum 3D7 after 72 hrs by malaria SYBR Green I-based fluorescence assay", "assay_type": "functional, organism-based", "details": "3D7, 72 h", "in_short": "(§1)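 Parasites kept continuously in O+ human erythrocytes with 10% human serum under 7% CO2/5% O2/88% N2. Test compounds from 100 mM DMSO stocks, serially diluted in culture medium, added in quadruplicate to asynchronous cultures at 0.2% parasitemia, 2% hematocrit. Incubated 72 h, 37 C. Lysis buffer with SYBR Green I added, 1 h 37 C dark. Fluorescence read at ex 497/em 520 nm. IC50 from nonlinear logistic dose-response regression.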"}, "[2]": {"experiment": "Cytotoxicity against african green monkey Vero cells at 18.52 uM after 72 hrs by MTT assay", "assay_type": "cell-based", "details": "chlorocebus sabaeus, read-out: INH"}, "[3]": {"experiment": "Cytotoxicity against african green monkey Vero cells at 6.17 uM after 72 hrs by MTT assay", "assay_type": "cell-based", "details": "chlorocebus sabaeus, read-out: INH"}, "[4]": {"experiment": "Cytotoxicity against african green monkey Vero cells at 55.56 uM after 72 hrs by MTT assay", "assay_type": "cell-based", "details": "chlorocebus sabaeus, read-out: INH"}, "[5]": {"experiment": "Cytotoxicity against african green monkey Vero cells at 166.67 uM after 72 hrs by MTT assay", "assay_type": "cell-based", "details": "chlorocebus sabaeus, read-out: INH"}, "Plasmodium falciparum [6]": {"tested_on": "Plasmodium falciparum", "experiment": "Antiplasmodial activity against chloroquine-resistant Plasmodium falciparum Dd2 after 72 hrs by malaria SYBR Green I-based fluorescence assay", "assay_type": "functional, organism-based", "details": "Dd2, 72 h", "in_short": "as §1"}},
  "data": [
    {"smiles": "COc1cc(O)c2c(c1)[C@@H]1O[C@@H]1C[C@H](O)[C@H](O)[C@@H](O)/C=C/C[C@H](C)OC2=O", "note": "[AIGIALOMYCIN B]", "values": [
      {"measurement": "IC50", "setting": "Plasmodium falciparum [1]", "result": 0.65, "unit": "µM"},
      {"measurement": "cytotoxicity at 72 h, 18.52 µM", "setting": "[2]", "result": 0, "unit": "%"},
      {"measurement": "cytotoxicity at 72 h, 6.17 µM", "setting": "[3]", "result": 0, "unit": "%"},
      {"measurement": "cytotoxicity at 72 h, 55.56 µM", "setting": "[4]", "result": 2.3, "unit": "%"},
      {"measurement": "cytotoxicity at 72 h, 166.67 µM", "setting": "[5]", "result": 30.2, "unit": "%"},
      {"measurement": "IC50", "setting": "Plasmodium falciparum [6]", "result": 13.5, "unit": "µM"}
    ]},
    {"smiles": "C[C@H]1C/C=C/[C@@H](O)[C@@H](O)CC/C=C/c2cc(O)cc(O)c2C(=O)O1", "note": "[AIGIALOMYCIN D]", "values": [
      {"measurement": "IC50", "setting": "Plasmodium falciparum [1]", "result": 3.1, "unit": "µM"},
      {"measurement": "cytotoxicity at 72 h, 18.52 µM", "setting": "[2]", "result": 12.5, "unit": "%"},
      {"measurement": "cytotoxicity at 72 h, 6.17 µM", "setting": "[3]", "result": 3.4, "unit": "%"},
      {"measurement": "cytotoxicity at 72 h, 55.56 µM", "setting": "[4]", "result": 30.2, "unit": "%"},
      {"measurement": "cytotoxicity at 72 h, 166.67 µM", "setting": "[5]", "result": 56.3, "unit": "%"},
      {"measurement": "IC50", "setting": "Plasmodium falciparum [6]", "result": 10.5, "unit": "µM"}
    ]},
    {"smiles": "COc1cc(O)c2c(c1)[C@@H](O)[C@H](C[C@H](O)[C@H](O)[C@@H](O)/C=C/C[C@H](C)O)OC2=O", "note": "[AIGIALOMYCIN F]", "values": [
      {"measurement": "IC50", "setting": "Plasmodium falciparum [1]", "result": 0.0109, "unit": "µM"},
      {"measurement": "cytotoxicity at 72 h, 18.52 µM", "setting": "[2]", "result": 15.6, "unit": "%"},
      {"measurement": "cytotoxicity at 72 h, 6.17 µM", "setting": "[3]", "result": 2.3, "unit": "%"},
      {"measurement": "cytotoxicity at 72 h, 55.56 µM", "setting": "[4]", "result": 20.3, "unit": "%"},
      {"measurement": "cytotoxicity at 72 h, 166.67 µM", "setting": "[5]", "result": 43.2, "unit": "%"},
      {"measurement": "IC50", "setting": "Plasmodium falciparum [6]", "result": "> 50", "unit": "µM"}
    ]},
    {"smiles": "C[C@@H]1CC[C@H]2[C@@H](C)C(=O)O[C@@H]3O[C@@]4(C)CC[C@@H]1[C@]32OO4", "note": "[ARTEMISININ]", "values": [
      {"measurement": "IC50", "setting": "Plasmodium falciparum [1]", "result": 0.0125, "unit": "µM"},
      {"measurement": "IC50", "setting": "Plasmodium falciparum [6]", "result": 0.0135, "unit": "µM"}
    ]},
    {"smiles": "COc1cc(O)c2c(c1)[C@@H]1O[C@@H]1C[C@H](O)[C@H](O)[C@H](O)/C=C/C[C@H](C)OC2=O", "note": "[PAECILOMYCIN A]", "values": [
      {"measurement": "IC50", "setting": "Plasmodium falciparum [1]", "result": 0.78, "unit": "µM"},
      {"measurement": "cytotoxicity at 72 h, 18.52 µM", "setting": "[2]", "result": 0, "unit": "%"},
      {"measurement": "cytotoxicity at 72 h, 6.17 µM", "setting": "[3]", "result": 0, "unit": "%"},
      {"measurement": "cytotoxicity at 72 h, 55.56 µM", "setting": "[4]", "result": 0, "unit": "%"},
      {"measurement": "cytotoxicity at 72 h, 166.67 µM", "setting": "[5]", "result": 29.6, "unit": "%"},
      {"measurement": "IC50", "setting": "Plasmodium falciparum [6]", "result": "> 50", "unit": "µM"}
    ]},
    {"smiles": "COc1cc(O)c2c(c1)[C@@H]1O[C@H]([C@H](O)/C=C/C[C@H](C)OC2=O)[C@@H](O)C[C@H]1O", "note": "[PAECILOMYCIN B]", "values": [
      {"measurement": "IC50", "setting": "Plasmodium falciparum [1]", "result": 3.8, "unit": "µM"},
      {"measurement": "cytotoxicity at 72 h, 18.52 µM", "setting": "[2]", "result": 0, "unit": "%"},
      {"measurement": "cytotoxicity at 72 h, 6.17 µM", "setting": "[3]", "result": 0, "unit": "%"},
      {"measurement": "cytotoxicity at 72 h, 55.56 µM", "setting": "[4]", "result": 5.6, "unit": "%"},
      {"measurement": "cytotoxicity at 72 h, 166.67 µM", "setting": "[5]", "result": 46.3, "unit": "%"},
      {"measurement": "IC50", "setting": "Plasmodium falciparum [6]", "result": "> 50", "unit": "µM"}
    ]},
    {"smiles": "COc1cc(O)c2c(c1)[C@@H]([C@H](O)C[C@H](O)[C@H](O)[C@@H](O)/C=C/C[C@H](C)O)OC2=O", "note": "[PAECILOMYCIN C]", "values": [
      {"measurement": "IC50", "setting": "Plasmodium falciparum [1]", "result": "> 50", "unit": "µM"},
      {"measurement": "IC50", "setting": "Plasmodium falciparum [6]", "result": "> 50", "unit": "µM"}
    ]},
    {"smiles": "COc1cc(O)c2c(c1)[C@@H]([C@H](O)C[C@H](O)[C@H](O)[C@H](O)/C=C/C[C@H](C)O)OC2=O", "note": "[PAECILOMYCIN D]", "values": [
      {"measurement": "IC50", "setting": "Plasmodium falciparum [1]", "result": "> 50", "unit": "µM"},
      {"measurement": "IC50", "setting": "Plasmodium falciparum [6]", "result": "> 50", "unit": "µM"}
    ]},
    {"smiles": "COc1cc(O)c2c(c1)/C=C/C[C@H](O)[C@H](O)[C@@H](O)CCC[C@H](C)OC2=O", "note": "[PAECILOMYCIN E]", "values": [
      {"measurement": "IC50", "setting": "Plasmodium falciparum [1]", "result": 0.02, "unit": "µM"},
      {"measurement": "cytotoxicity at 72 h, 18.52 µM", "setting": "[2]", "result": 3.4, "unit": "%"},
      {"measurement": "cytotoxicity at 72 h, 6.17 µM", "setting": "[3]", "result": 0, "unit": "%"},
      {"measurement": "cytotoxicity at 72 h, 55.56 µM", "setting": "[4]", "result": 23.5, "unit": "%"},
      {"measurement": "cytotoxicity at 72 h, 166.67 µM", "setting": "[5]", "result": 50.2, "unit": "%"},
      {"measurement": "IC50", "setting": "Plasmodium falciparum [6]", "result": 8.8, "unit": "µM"}
    ]},
    {"smiles": "COc1cc(O)c2c(c1)/C=C/C[C@H](O)[C@H](O)[C@H](O)CCC[C@H](C)OC2=O", "note": "[PAECILOMYCIN F]", "values": [
      {"measurement": "IC50", "setting": "Plasmodium falciparum [1]", "result": 1.1, "unit": "µM"},
      {"measurement": "cytotoxicity at 72 h, 18.52 µM", "setting": "[2]", "result": 10.4, "unit": "%"},
      {"measurement": "cytotoxicity at 72 h, 6.17 µM", "setting": "[3]", "result": 2.3, "unit": "%"},
      {"measurement": "cytotoxicity at 72 h, 55.56 µM", "setting": "[4]", "result": 25.7, "unit": "%"},
      {"measurement": "cytotoxicity at 72 h, 166.67 µM", "setting": "[5]", "result": 58.5, "unit": "%"},
      {"measurement": "IC50", "setting": "Plasmodium falciparum [6]", "result": 1.7, "unit": "µM"}
    ]},
    {"smiles": "COc1cc(O)c2c(c1)/C=C/C[C@H](O)[C@H](O)[C@@H](O)/C=C/C[C@H](C)OC2=O", "note": "[ZEAENOL]", "values": [
      {"measurement": "IC50", "setting": "Plasmodium falciparum [1]", "result": "> 50", "unit": "µM"},
      {"measurement": "IC50", "setting": "Plasmodium falciparum [6]", "result": "> 50", "unit": "µM"}
    ]}
  ]
}
